Data reported in ChEMBL document CHEMBL4043235, “Design, semisynthesis and potent cytotoxic activity of novel 10-fluorocamptothecin derivatives” (Bioorg Med Chem Lett, 2017).

Key:
Assay type in all cases: functional, cell-based
A549 = assay: Cytotoxicity against human A549 cells after 72 hrs by SRB assay; conditions: A549, 72 h
Procedure, shortened: (§1)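 Cells seeded at 3–5 × 10^3 per well in RPMI-1640 with 10% FBS holding various sample concentrations. Exposure 72 h. Attached cells fixed with cold 50% trichloroacetic acid for 30 min, then stained with 0.04% SRB for 30 min. Bound dye solubilized in 10 mM Tris-base, absorbance read at 515 nm. Three or more experiments; IC50 given as mean with standard deviation.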

MDA-MB-231 = assay: Cytotoxicity against human MDA-MB-231 cells after 72 hrs by SRB assay; conditions: MDA-MB-231, 72 h; procedure, shortened: as §1
KB = assay: Cytotoxicity against human KB cells after 72 hrs by SRB assay; procedure, shortened: as §1
[1] = Cytotoxicity against human KBVIN cells after 72 hrs by SRB assay; procedure, shortened: as §1
MCF7 = assay: Cytotoxicity against human MCF7 cells after 72 hrs by SRB assay; conditions: MCF7, 72 h; procedure, shortened: as §1

Row | Compound | IC50 (A549) [nM] | IC50 (MDA-MB-231) [nM] | IC50 (KB) [nM] | IC50 [1] [nM] | IC50 (MCF7) [nM]
1 | CCc1c2c(nc3ccc(F)cc13)-c1cc3c(c(=O)n1C2)COC(=O)[C@@]3(CC)OC(=O)CN/C(Cc1ccc(OC)cc1)=N/S(=O)(=O)c1ccc(C)cc1 | 8.72 | 238 | 47 | 99.2 | 80.8
2 | CC[C@@]1(O)C(=O)OCc2c1cc1n(c2=O)Cc2cc3c(CN(C)C)c(O)ccc3nc2-1 [TOPOTECAN] | 112 | 773 | 102 | – | 666
3 | CCc1c2c(nc3ccc(F)cc13)-c1cc3c(c(=O)n1C2)COC(=O)[C@]3(O)CC | 9.91 | 319 | 69.6 | 67 | 76.9
4 | CC[C@@]1(OC(=O)CN/C(Cc2ccc(OC)cc2)=N/S(=O)(=O)c2ccc(C)cc2)C(=O)OCc2c1cc1n(c2=O)Cc2cc3cc(F)ccc3nc2-1 | 62.2 | 601 | 280 | 497 | 649
5 | CC[C@@]1(O)C(=O)OCc2c1cc1n(c2=O)Cc2cc3cc(F)ccc3nc2-1 | 58.6 | 579 | 185 | 2950 | 431
6 | CCc1c2c(nc3ccc(OC(=O)N4CCC(N5CCCCC5)CC4)cc13)-c1cc3c(c(=O)n1C2)COC(=O)[C@]3(O)CC [IRINOTECAN] | – | 15600 | 7990 | > 20000 | –
